Measurements collected from several papers.
Effect on: enzyme activity
Mode: inhibitor
PIK3CD: Phosphatidylinositol 4,5-bisphosphate 3-kinase catalytic subunit delta isoform (PIK3CD, Homo sapiens, UniProt O00329)
KIT: Mast/stem cell growth factor receptor Kit (KIT, Homo sapiens, UniProt P10721)

SMILES | target | method | notes | IC50 [nM]
Oc1ccc(-c2nc(-c3ccncc3)c(-c3ccc(F)cc3)[nH]2)cc1 | Tau-tubulin kinase 1 (TTBK1, Homo sapiens, UniProt Q5TCY1) | – | – | 25500
CN(C)C(=O)c1cc2cnc(Nc3ccc(-c4cccc5c(=O)cc(N6CCNCC6)oc45)cc3)nc2n1C1CCCC1 | PIK3CD | radiometric | – | 2300
O=C1C(=Nc2ccccc2I)c2ccccc2N1Cc1ccc(Br)cc1 | PIK3CD | ADP detection | – | 139
COc1ccccc1N1CCN(C(=O)c2cccc(S(=O)(=O)n3cncn3)c2)CC1 | Prostaglandin reductase 2 (Homo sapiens, UniProt Q8N8N7) | – | lysate | 176
CN(C)C(=O)c1cc2cnc(Nc3cc(C(F)(F)F)c(-c4cccc5c(=O)cc(N6CCOCC6)oc45)cn3)nc2n1C1CCCC1 | PIK3CD | radiometric | – | 95
Cc1n[nH]c2ccc3nc(-c4ccc(C(=O)NCCN(C)C)cc4F)c4c(c3c12)CCCC4 | KIT | – | – | 512
Cc1cccc(N=C2C(=O)Nc3ccccc32)c1 | PIK3CD | ADP detection | – | 88.9
COc1c(Cl)cccc1Nc1c(-c2ccncc2OC[C@@H]2COCCO2)[nH]c2c1C(=O)NCC2 | Receptor tyrosine-protein kinase erbB-4 (ERBB4, Homo sapiens, UniProt Q15303) | TR-FRET | – | 13.9
C=CCN1C(=O)C(=Nc2cccc(C)c2)c2ccccc21 | PIK3CD | ADP detection | – | 81.2
CN(C)C(=O)c1cc2cnc(Nc3cc(C(=O)O)cc(-c4ccc5c(=O)cc(N6CCOCC6)oc5c4)c3)nc2n1C1CCCC1 | PIK3CD | radiometric | – | 725
CCc1nc(C(N)=O)c(Nc2ccc(N3CCC(N4CCN(C)CC4)CC3)c(OC)c2)nc1NC1CCOCC1 | KIT | – | – | 150
COc1cc(N=C2C(=O)Nc3ccccc32)cc(OC)c1 | PIK3CD | ADP detection | – | 48.3
CN(C)CCNC(=O)c1ccc(-c2nc3ccc4[nH]ncc4c3c3c2CCCC3)cc1 | KIT | – | – | > 1000
CN(C)C(=O)c1cc2cnc(Nc3cncc(-c4ccc5c(=O)cc(N6CCOCC6)oc5c4)c3)nc2n1C1CCCC1 | PIK3CD | radiometric | – | 137
CN(C)CCNC(=O)c1ccc(-c2nc3ccc4[nH]ncc4c3c3c2CCCCC3)cc1 | KIT | – | – | 990
O=C1C(=Nc2ccc(Cl)cc2)c2ccccc2N1Cc1ccc([N+](=O)[O-])cc1 | PIK3CD | ADP detection | – | 30.5
CN1CCN(c2cc(=O)c3ccc(Nc4ncc5cc(C(=O)N(C)C)n(C6CCCC6)c5n4)cc3o2)CC1 | PIK3CD | radiometric | – | > 10000
Cc1n[nH]c2ccc3nc(-c4ccc(C(=O)NCCN(C)C)cc4)c4c(c3c12)CCCC4 | KIT | – | – | 208
O=C1C(=Nc2ccc(Cl)cc2Br)c2ccccc2N1Cc1ccc([N+](=O)[O-])cc1 | PIK3CD | ADP detection | – | 50.9
CN(C)C(=O)c1cc2cnc(Nc3ccc(-c4ccc5c(=O)cc(N6CCOCC6)oc5c4)cc3)nc2n1C1CCCC1 | PIK3CD | radiometric | – | 897
